# Active and inactive are the calls of the source. The calls are words filed in the database; no cut-off is given here.
# Key:
# Trypanosoma brucei [1] = assay: Binding affinity to Trypanosoma brucei MetRS at 100 uM by thermal shift assay
# In short: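 Thermal shift (ΔTm) read-out with T. brucei MetRS at 0.4 mg/ml and 5% DMSO; otherwise per an earlier protocol. The test agent was at the single concentration in the curator's line. Repeated three times independently.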
# [2] = Permeability across MDCK2-MDR1 cells expressing MDR1 at 3 uM in absence of 2 uM P-gp inhibitor Elacridal by mass spectroscopy; type: ADME, cell-based, Canis lupus familiaris; conditions: dog, mdck-ii
# In short: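 MDR1-MDCKII cells seeded on Transwell inserts and assayed 3 days later at 37°C in HBSS with glucose and HEPES. Monolayers preincubated about 30 min with or without 2 μM elacridar, then given compound at 3 μM final (apical). After 60 min shaking, both chambers were sampled for MS. Integrity checked by Lucifer Yellow and TEER. Triplicate. Papp(A-B) and AQ calculated.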
# [3] = Drug level in Swiss Webster mouse brain at 5 mg/kg, ip after 60 mins by MS/MS method; type: ADME, organism-based; set-up: dose 5 mg/kg, route intraperitoneal; conditions: read-out: Drug uptake
# In short: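 Female Swiss Webster mice, 6-8 weeks old, three per compound, given 5 mg/kg IP in 5% DMSO/3% EtOH/7% Tween 80 saline. Killed at 1 h. Plasma and homogenised brain extracted with acetonitrile containing an extraction standard, with spiked blank brains used for standardisation. Quantified by LC-MS/MS.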
# [4] = molecular target: ATP-dependent translocase ABCB1 (Homo sapiens, UniProt P08183); assay: Binding affinity to MDR1 expressed in MDCK2 cells assessed as absorptive quotient at 3 uM in absence of 2 uM by mass spectroscopy; type: ADME, cell-based; conditions: dog, mdck-ii
# In short: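 Monolayers preincubated about 30 min with or without 2 μM elacridar, then given compound at 3 μM final (apical). After 60 min shaking, both chambers were sampled for MS. Integrity checked by Lucifer Yellow and TEER. Triplicate. Papp(A-B) and AQ calculated.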
# Trypanosoma brucei [5] = assay: Inhibition of protein synthesis in Trypanosoma brucei assessed as reduction in [3H]L-histidine incorporation into proteins incubated for 4 hrs by scintillation counting; type: functional, organism-based
# [6] = Selectivity index, ratio of EC50 for human CRL8155 cells to EC50 for Trypanosoma brucei brucei 427; type: toxicity; conditions: read-out: Ratio EC50
# [7] = Selectivity index, ratio of EC50 for human HepG2 cells to EC50 for Trypanosoma brucei brucei 427; type: toxicity, cell-based; conditions: read-out: Ratio EC50
# [8] = Inhibition of Trypanosoma brucei MetRS aminoacylation activity assessed as reduction in [3H]methionine incorporation into Escherichia coli tRNA pre-incubated for 15 mins before tRNA addition and measured after 120 mins by scintillation counting
# In short: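 Recombinant enzyme at 10 nM, preincubated 15 min with 12-point two-fold inhibitor dilutions in 25 mM HEPES pH 7.9, 10 mM MgCl2, 50 mM KCl, spermine, BSA, DTT, 1% DMSO and pyrophosphatase. Reaction started with 400 μg/mL E. coli tRNA, 0.1 mM ATP and 250 nM [3H]methionine, run 120 min at room temperature. TCA-precipitated and filtered for scintillation counting. Quadruplicate, with IC50 by sigmoidal fit.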
# [9] = Selectivity ratio of IC50 for human MetRS to IC50 for Trypanosoma brucei MetRS
# In short: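 Ratio of the human mitochondrial MetRS IC50 to the T. brucei MetRS IC50, each from a [3H]methionine aminoacylation assay.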
# [10] = tested on: Trypanosoma brucei brucei; assay: Growth inhibition of Trypanosoma brucei brucei 427 blood stream forms after 48 hrs by alamar blue assay; type: functional, organism-based; conditions: Trypanosoma brucei, 427, 48 h
# In short: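 Strain 427 bloodstream forms cultured in HMI-9 with 10% FBS at 37°C, 5% CO2. Triplicate wells seeded at 5×10^4 trypomastigotes with serial compound dilutions from 20 mM DMSO stocks. AlamarBlue read-out at 48 h, with pentamidine as the positive control.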
# [11] = Cytotoxicity against human CRL8155 cells incubated for 48 hrs by alamar blue assay; type: cell-based; conditions: CRL8155, 48 h
# In short: (§1)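 […] cells in RPMI or HepG2 cells in DMEM/F-12, each with 10% serum, seeded at 5×10^3 per well. Exposed to serial compound dilutions for 48 h.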
# [12] = Cmax in mouse at 50 mg/kg, po administered as single dose measured over 6 hrs by MS/MS method; type: ADME, organism-based; set-up: dose 50 mg/kg, route oral; conditions: in vivo
# In short: (§2)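 Mice, three per group, given one oral dose of 50 mg/kg in 5% DMSO, 3% EtOH, 7% Tween 80 in saline. Tail-snip blood taken at 0.5, 1, 2, 3, 4 and 6 h. Plasma extracted with acetonitrile and quantified by LC-MS/MS.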
# [13] = Tmax in mouse at 50 mg/kg, po administered as single dose measured over 6 hrs by MS/MS method; type: ADME, organism-based; set-up: dose 50 mg/kg, route oral; conditions: in vivo; in short: as §2
# [14] = Half life in mouse at 50 mg/kg, po administered as single dose measured over 6 hrs by MS/MS method; type: ADME, organism-based; set-up: dose 50 mg/kg, route oral; conditions: in vivo; in short: as §2
# [15] = AUC in mouse at 50 mg/kg, po administered as single dose measured over 6 hrs by MS/MS method; type: ADME, organism-based, Plasma; set-up: time < 6 hr, dose 50 mg/kg, route oral; conditions: plasma; in short: as §2
# HepG2 = assay: Cytotoxicity against human HepG2 cells incubated for 48 hrs by alamar blue assay; type: cell-based; conditions: HepG2, 48 h; in short: as §1
# ATP-dependent translocase ABCB1, sequence (P08183 whole entry): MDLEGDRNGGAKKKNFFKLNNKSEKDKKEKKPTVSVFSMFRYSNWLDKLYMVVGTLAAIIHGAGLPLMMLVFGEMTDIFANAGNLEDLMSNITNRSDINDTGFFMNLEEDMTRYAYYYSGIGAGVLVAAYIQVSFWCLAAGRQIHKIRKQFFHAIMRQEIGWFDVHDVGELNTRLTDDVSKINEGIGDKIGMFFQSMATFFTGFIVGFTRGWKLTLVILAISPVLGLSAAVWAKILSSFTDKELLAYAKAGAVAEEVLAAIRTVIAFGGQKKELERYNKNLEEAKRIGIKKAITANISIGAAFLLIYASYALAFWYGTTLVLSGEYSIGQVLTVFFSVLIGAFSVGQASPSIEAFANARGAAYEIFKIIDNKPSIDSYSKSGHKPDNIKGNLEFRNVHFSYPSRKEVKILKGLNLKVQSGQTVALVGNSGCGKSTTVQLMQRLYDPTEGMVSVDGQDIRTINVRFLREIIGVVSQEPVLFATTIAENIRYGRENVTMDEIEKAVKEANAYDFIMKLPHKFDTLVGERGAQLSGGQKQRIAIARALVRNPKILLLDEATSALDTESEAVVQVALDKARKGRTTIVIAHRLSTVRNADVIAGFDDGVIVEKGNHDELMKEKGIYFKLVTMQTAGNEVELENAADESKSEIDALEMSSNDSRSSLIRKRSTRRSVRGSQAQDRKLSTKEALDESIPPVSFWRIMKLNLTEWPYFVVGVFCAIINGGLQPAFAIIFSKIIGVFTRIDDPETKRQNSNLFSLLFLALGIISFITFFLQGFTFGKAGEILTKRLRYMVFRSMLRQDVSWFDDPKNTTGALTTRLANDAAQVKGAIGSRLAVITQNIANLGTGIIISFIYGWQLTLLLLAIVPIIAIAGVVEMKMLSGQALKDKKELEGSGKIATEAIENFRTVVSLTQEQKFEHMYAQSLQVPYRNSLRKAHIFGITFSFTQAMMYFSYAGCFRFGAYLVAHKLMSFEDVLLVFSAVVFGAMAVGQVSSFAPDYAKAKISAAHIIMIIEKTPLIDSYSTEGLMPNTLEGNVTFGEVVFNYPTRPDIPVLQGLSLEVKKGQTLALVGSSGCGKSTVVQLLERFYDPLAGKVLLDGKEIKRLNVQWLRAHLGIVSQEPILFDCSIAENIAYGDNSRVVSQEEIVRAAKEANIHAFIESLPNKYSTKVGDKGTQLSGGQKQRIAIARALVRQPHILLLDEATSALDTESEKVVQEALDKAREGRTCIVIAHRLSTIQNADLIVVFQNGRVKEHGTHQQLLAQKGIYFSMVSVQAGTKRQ
structure (smiles),measurement,setting,value
O=C(NCCCNCc1cc(Cl)cc(Cl)c1)Nc1ccccn1,ΔTm,Trypanosoma brucei [1],4.5 °C
Nc1cccc(NC(=O)NCCCNCc2cc(Cl)cc(Cl)c2)c1,ΔTm,Trypanosoma brucei [1],4.3 °C
Oc1cc(NCCCNCc2cc(Cl)cc(Cl)c2)nc2ccccc12,Papp,[2],2.9 ×10⁻⁶ cm/s
same,concentration at 1 h,[3],< 3 nM
same,AQ,[4],0.36
same,inhibition,Trypanosoma brucei [5],Dose-dependent effect
same,selectivity ratio,[6],27
same,selectivity ratio,[7],27
CCOc1ccccc1CNCCCNC(=O)Nc1ccccc1,ΔTm,Trypanosoma brucei [1],1.1 °C
COc1cc(Cl)cc(CNCCCNC(=O)Nc2ccccc2)c1,ΔTm,Trypanosoma brucei [1],7.7 °C
same,IC50,[8],45 nM
same,Ratio IC50,[9],186
same,EC50,[10],330 nM
same,EC50,[11],20000 nM
same,Papp,[2],7.3 ×10⁻⁶ cm/s
same,AQ,[4],0.49
COc1cc(Cl)cc(CNCCCNC(=O)Nc2ccsc2)c1,ΔTm,Trypanosoma brucei [1],7.9 °C
same,IC50,[8],19 nM
same,Ratio IC50,[9],347
same,EC50,[10],150 nM
same,EC50,[11],22000 nM
same,Papp,[2],9.7 ×10⁻⁶ cm/s
same,Cmax,[12],1290 nM
same,Tmax,[13],30 min
same,half-life,[14],82 min
same,AUC at 6 h,[15],2.68 µM·h
same,AQ,[4],0.53
same,selectivity ratio,[6],147
same,selectivity ratio,[7],147
NCCCC(N)(C(=O)O)C(F)F (stereo not drawn),inhibition,Trypanosoma brucei [5],inactive
O=C(NCCCNCc1cc(Cl)cc(Cl)c1)Nc1cccs1,ΔTm,Trypanosoma brucei [1],7.6 °C
same,IC50,[8],64 nM
same,Ratio IC50,[9],48
same,EC50,[10],350 nM
same,EC50,HepG2,14500 nM
O=C(NCCCNCc1ccccc1Cl)Nc1ccccc1,ΔTm,Trypanosoma brucei [1],1.9 °C
O=C(NCCCNCc1cc(Cl)cc(Cl)c1)Nc1cccc(Cl)c1,ΔTm,Trypanosoma brucei [1],5.2 °C
CCOc1ccc(CNCCCNC(=O)Nc2ccccc2)cc1,ΔTm,Trypanosoma brucei [1],0.5 °C
C[C@@H]1C[C@@H]([C@H](O)CC2CC(=O)NC(=O)C2)C(=O)[C@@H](C)C1,inhibition,Trypanosoma brucei [5],Dose-dependent effect
O=C(NCCCNCc1cc(Cl)cc(Cl)c1)Nc1cccnc1,ΔTm,Trypanosoma brucei [1],7.1 °C
O=C(NCCCNCc1cc(Cl)cc(Cl)c1)Nc1ccncc1,ΔTm,Trypanosoma brucei [1],3.1 °C
O=C(NCCCNCc1cc(Cl)cc(Cl)c1)Nc1ccc(Cl)cc1,ΔTm,Trypanosoma brucei [1],5.7 °C
O=C(NCCCNCc1cc(Cl)cc(Cl)c1)Nc1ccccc1O,ΔTm,Trypanosoma brucei [1],8.4 °C
same,IC50,[8],39 nM
same,Ratio IC50,[9],95
same,EC50,[10],210 nM
same,EC50,HepG2,> 20000 nM
N=C(NCCCNCc1cc(Cl)cc(Cl)c1)Nc1ccccc1,ΔTm,Trypanosoma brucei [1],4.5 °C

# — ChEMBL document CHEMBL2157993, “Urea-based inhibitors of Trypanosoma brucei methionyl-tRNA synthetase: selectivity and in vivo characterization” (J Med Chem, 2012)
